From ChEMBL document CHEMBL1141146, “Androsterone 3alpha-ether-3beta-substituted and androsterone 3beta-substituted derivatives as inhibitors of type 3 17beta-hydroxysteroid dehydrogenase: chemical synthesis and structure-activity relationship” (J Med Chem, 2005)

Tests used:
[1] = molecular target: T1, 17-beta-hydroxysteroid dehydrogenase type 3 (Homo sapiens) (UniProt P37058); experiment: Inhibition of type-3 17 beta-hydroxysteroid dehydrogenase expressed in HEK293 cells at 0.3 uM 37 degree C pH 7.4; format: cell-based
T1 sequence (whole entry): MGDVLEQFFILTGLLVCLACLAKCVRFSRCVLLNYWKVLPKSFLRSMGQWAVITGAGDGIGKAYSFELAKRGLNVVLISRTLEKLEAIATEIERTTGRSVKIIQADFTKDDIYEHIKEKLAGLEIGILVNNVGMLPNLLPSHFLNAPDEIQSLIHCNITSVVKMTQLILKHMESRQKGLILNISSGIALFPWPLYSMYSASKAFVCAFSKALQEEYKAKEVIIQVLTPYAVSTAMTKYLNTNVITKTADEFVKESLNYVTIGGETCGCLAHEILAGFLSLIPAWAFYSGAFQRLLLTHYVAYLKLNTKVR
Procedure, shortened: (§1)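 Human type 3 17β-HSD was transfected into HEK-293 cells by calcium phosphate. The cells were sonicated in 50 mM Na phosphate pH 7.4 with 20% glycerol and 1 mM EDTA. The 100000g microsomal pellet served as enzyme. The reaction ran at 37 °C in the same buffer with 2 mM NADPH and 0.1 μM [14C]-Δ4-dione, reading conversion to testosterone. Percent inhibition was taken at 0.3 or 3 μM inhibitor.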

[2] = molecular target: T1, 17-beta-hydroxysteroid dehydrogenase type 3 (Homo sapiens); experiment: Inhibition of type-3 17 beta-hydroxysteroid dehydrogenase expressed in HEK293 cells at 3 uM 37 degree C pH 7.4; format: cell-based; procedure, shortened: as §1
[3] = molecular target: T2, 17-beta-hydroxysteroid dehydrogenase type 3 (Homo sapiens, UniProt P37058); experiment: Inhibition of type-3 17 beta-hydroxysteroid dehydrogenase expressed in HEK293 cells at 37 degree C pH7.4; format: cell-based
T2 sequence (P37058 whole entry): T1 sequence (whole entry)
Procedure, shortened: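 HEK-293 cells were transfected with human type 3 17β-HSD, and their 100000g microsomes served as enzyme. Incubation was at 37 °C in 50 mM Na phosphate pH 7.4 with 20% glycerol, 1 mM EDTA, 2 mM NADPH and 0.1 μM [14C]-Δ4-dione. Several inhibitor concentrations were tested. Percent transformation to testosterone was plotted against inhibitor concentration, and IC50 was computed from the curve.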

[4] = molecular target: T1, 17-beta-hydroxysteroid dehydrogenase type 3 (Homo sapiens); experiment: Inhibition of type-3 17 beta-hydroxysteroid dehydrogenase expressed in HEK293 cells at 3 uM 37 degree C in pH 7.4; format: cell-based; procedure, shortened: as §1
[5] = molecular target: T1, 17-beta-hydroxysteroid dehydrogenase type 3 (Homo sapiens); settings: HEK293, 0.3 uM

C[C@]1(O)CC[C@@]2(C)C(CC[C@@H]3[C@@H]2CC[C@]2(C)C(=O)CC[C@@H]32)C1 (stereo not given in full)
inhibition [1]: 9% | inhibition [2]: 16%

C[C@]12CC[C@@](O)(CCCO)CC1CC[C@@H]1[C@@H]2CC[C@]2(C)C(=O)CC[C@@H]12 (stereo not given in full)
inhibition [1]: 2% | inhibition [2]: 17%

CCO[C@@H]1CC[C@@]2(C)C(CC[C@@H]3[C@@H]2CC[C@]2(C)C(=O)CC[C@@H]32)C1 (stereo not given in full)
inhibition [1]: 69% | inhibition [2]: 95%

C[C@]12CC[C@@H](OCCCO)CC1CC[C@@H]1[C@@H]2CC[C@]2(C)C(=O)CC[C@@H]12 (stereo not given in full)
inhibition [1]: 38% | inhibition [2]: 86%

C[C@]12CC[C@@](O)(c3ccccc3)CC1CC[C@@H]1[C@@H]2CC[C@]2(C)C(=O)CC[C@@H]12 (stereo not given in full)
inhibition [1]: 7% | inhibition [2]: 39%

C[C@]12CCC3(CCCO3)CC1CC[C@@H]1[C@@H]2CC[C@]2(C)C(=O)CC[C@@H]12 (stereo not given in full)
inhibition [1]: 3% | inhibition [2]: 94%

CCCO[C@]1(Cc2ccccc2)CC[C@@]2(C)C(CC[C@@H]3[C@@H]2CC[C@]2(C)C(=O)CC[C@@H]32)C1 (stereo not given in full)
inhibition [1]: 60% | inhibition [2]: 87%

CO[C@]1(CCc2ccccc2)CC[C@@]2(C)C(CC[C@@H]3[C@@H]2CC[C@]2(C)C(=O)CC[C@@H]32)C1 (stereo not given in full)
inhibition [1]: 61% | IC50 [3]: 0.073 µM | inhibition [2]: 95%

CCCC[C@@]1(O)CC[C@@]2(C)C(CC[C@@H]3[C@@H]2CC[C@]2(C)C(=O)CC[C@@H]32)C1 (stereo not given in full)
inhibition [1]: 88% | IC50 [3]: 0.116 µM | inhibition [2]: 92%

C=CC[C@]1(O)CC[C@@]2(C)C(CC[C@@H]3[C@@H]2CC[C@]2(C)C(=O)CC[C@@H]32)C1 (stereo not given in full)
inhibition [1]: 14% | inhibition [2]: 36%

C=CC[C@@]1(O)CC[C@@]2(C)C(CC[C@@H]3[C@@H]2CC[C@]2(C)C(=O)CC[C@@H]32)C1 (stereo not given in full)
inhibition [1]: 31% | inhibition [2]: 76%

C[C@]12CC[C@@H](OCCCBr)CC1CC[C@@H]1[C@@H]2CC[C@]2(C)C(=O)CC[C@@H]12 (stereo not given in full)
inhibition [1]: 56% | inhibition [2]: 93%

CC(O)CO[C@@H]1CC[C@@]2(C)C(CC[C@@H]3[C@@H]2CC[C@]2(C)C(=O)CC[C@@H]32)C1 (stereo not given in full)
inhibition [1]: 40% | inhibition [2]: 89%

C[C@]12CC[C@@](O)(Cc3ccccc3)CC1CC[C@@H]1[C@@H]2CC[C@]2(C)C(=O)CC[C@@H]12 (stereo not given in full)
inhibition [1]: 10% | inhibition [2]: 39%

C=CCO[C@@H]1CC[C@@]2(C)C(CC[C@@H]3[C@@H]2CC[C@]2(C)C(=O)CC[C@@H]32)C1 (stereo not given in full)
inhibition [1]: 73% | inhibition [2]: 95%

CCCCCCO[C@]1(Cc2ccccc2)CC[C@@]2(C)C(CC[C@@H]3[C@@H]2CC[C@]2(C)C(=O)CC[C@@H]32)C1 (stereo not given in full)
inhibition [1]: 24% | inhibition [2]: 28%

C[C@]12CC[C@](O)(CCCc3ccccc3)CC1CC[C@@H]1[C@@H]2CC[C@]2(C)C(=O)CC[C@@H]12 (stereo not given in full)
inhibition [1]: 93% | inhibition [4]: 97%

CO[C@@H]1CC[C@@]2(C)C(CC[C@@H]3[C@@H]2CC[C@]2(C)C(=O)CC[C@@H]32)C1 (stereo not given in full)
inhibition [1]: 83% | inhibition [2]: 94%

CC(C)(C)[C@@]1(O)CC[C@@]2(C)C(CC[C@@H]3[C@@H]2CC[C@]2(C)C(=O)CC[C@@H]32)C1 (stereo not given in full)
inhibition [5]: 89% | IC50 [3]: 0.142 µM | inhibition [2]: 93%

CCCCCCO[C@@H]1CC[C@@]2(C)C(CC[C@@H]3[C@@H]2CC[C@]2(C)C(=O)CC[C@@H]32)C1 (stereo not given in full)
inhibition [1]: 45% | inhibition [2]: 92%

CCC[C@]1(O)CC[C@@]2(C)C(CC[C@@H]3[C@@H]2CC[C@]2(C)C(=O)CC[C@@H]32)C1 (stereo not given in full)
inhibition [1]: 9% | inhibition [2]: 33%

CCO[C@]1(Cc2ccccc2)CC[C@@]2(C)C(CC[C@@H]3[C@@H]2CC[C@]2(C)C(=O)CC[C@@H]32)C1 (stereo not given in full)
inhibition [1]: 80% | IC50 [3]: 0.352 µM | inhibition [2]: 92%

CO[C@]1(Cc2ccccc2)CC[C@@]2(C)C(CC[C@@H]3[C@@H]2CC[C@]2(C)C(=O)CC[C@@H]32)C1 (stereo not given in full)
inhibition [1]: 91% | IC50 [3]: 0.154 µM | inhibition [2]: 93%

CCCCCCCCCCCC[C@@]1(O)CC[C@@]2(C)C(CC[C@@H]3[C@@H]2CC[C@]2(C)C(=O)CC[C@@H]32)C1 (stereo not given in full)
inhibition [1]: 50% | inhibition [2]: 77%

C[C@]12CC[C@@]3(CCC(=O)O3)CC1CC[C@@H]1[C@@H]2CC[C@]2(C)C(=O)CC[C@@H]12 (stereo not given in full)
inhibition [1]: 9% | inhibition [2]: 53%

C[C@]12CC[C@H](O)CC1CC[C@@H]1[C@@H]2CC[C@]2(C)C(=O)CC[C@@H]12 (stereo not given in full)
inhibition [1]: 1% | inhibition [2]: 18%

C[C@]12CC[C@](O)(CCCO)CC1CC[C@@H]1[C@@H]2CC[C@]2(C)C(=O)CC[C@@H]12 (stereo not given in full)
inhibition [1]: 17% | inhibition [2]: 74%

C[C@]12CC[C@]3(CCC(=O)O3)CC1CC[C@@H]1[C@@H]2CC[C@]2(C)C(=O)CC[C@@H]12 (stereo not given in full)
inhibition [1]: 50% | inhibition [2]: 93%

C[C@]12CC[C@@H](OCCC(=O)O)CC1CC[C@@H]1[C@@H]2CC[C@]2(C)C(=O)CC[C@@H]12 (stereo not given in full)
inhibition [1]: 7% | inhibition [2]: 48%

C=C[C@@]1(O)CC[C@@]2(C)C(CC[C@@H]3[C@@H]2CC[C@]2(C)C(=O)CC[C@@H]32)C1 (stereo not given in full)
inhibition [1]: 77% | inhibition [2]: 94%

CCCO[C@@H]1CC[C@@]2(C)C(CC[C@@H]3[C@@H]2CC[C@]2(C)C(=O)CC[C@@H]32)C1 (stereo not given in full)
inhibition [1]: 49% | inhibition [2]: 93%

CO[C@]1(CCC2CCCCC2)CC[C@@]2(C)C(CC[C@@H]3[C@@H]2CC[C@]2(C)C(=O)CC[C@@H]32)C1 (stereo not given in full)
inhibition [1]: 80% | IC50 [3]: 0.354 µM | inhibition [2]: 88%
